Screening data from PubChem BioAssay.
Compounds with a hit are over-represented: about 0.99% of the library has one in this group of screens.
RBBP9 inhibitor: human RBBP9 inhibitors, primary screen, biochemical, fluorescence polarization, FP-Rh probe, HTS; Serine hydrolase RBBP9 (Homo sapiens), O75884; recombinant RBBP9; inhibition, % at 7.94 µM; actives 0.2% (n = 220,000); AID 1515, 2009;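 active = inhibition above the campaign mean of all tested compounds plus 3 SD, cut at about 14% in these data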
Target sequence (O75884 whole entry, looked up): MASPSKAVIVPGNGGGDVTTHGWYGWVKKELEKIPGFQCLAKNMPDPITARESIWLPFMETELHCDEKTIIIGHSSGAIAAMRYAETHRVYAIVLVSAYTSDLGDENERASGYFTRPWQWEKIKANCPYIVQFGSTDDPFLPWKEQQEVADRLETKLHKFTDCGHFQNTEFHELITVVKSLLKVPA
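Assay system: recombinant human RBBP9; Reagent: Serine-hydrolase probe FP-Rh, 375 nM pre-mixing; Doses: 7.94 µM single dose, 0.794% DMSO; Incubation: 30 min then 45 min, 25 °C; Detection: fluorescence polarization (mP), excitation 525 nm, emission 598 nm; Evaluation: percent inhibition from mP, scaled between DMSO and no-protein wells.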
Fam108B inh: mouse Fam108B serine hydrolase inhibitors, primary screen, counter-screen for RBBP9 inhibitor project, biochemical, fluorescence polarization. AID 1947, 2009. recombinant Fam108B, FP-Rh probe fluorescence polarization. inhibition, % at 9.51 µM. actives 0.33% (n = 300,000);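 active = inhibition above the screen mean inhibition plus 3 SD, computed separately per campaign, cut at about 18% in these data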;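 also: inhibitors lower polarization as less probe binds the enzyme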
LYPLA2 inh: LYPLA2 inhibitors, primary screen, counter-screen for PME1 inhibitor project, biochemical, fluorescence polarization, FP-Rh probe ABPP; recombinant LYPLA2; inhibition, % at 5.9 µM; actives 0.38% (n = 320,000);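 active = inhibition above the screen-wide mean plus 3 SD, limit set per campaign, cut at about 26% in these data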
Target sequence (O95372 whole entry, looked up): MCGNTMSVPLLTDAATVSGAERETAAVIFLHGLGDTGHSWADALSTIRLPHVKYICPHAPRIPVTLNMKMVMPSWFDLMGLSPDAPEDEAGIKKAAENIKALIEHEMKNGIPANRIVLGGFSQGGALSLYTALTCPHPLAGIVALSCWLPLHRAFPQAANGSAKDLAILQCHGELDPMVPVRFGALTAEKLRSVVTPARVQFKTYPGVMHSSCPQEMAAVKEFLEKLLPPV
PME-1 primary: PME-1 inhibitors via competitive probe labeling, primary screen, biochemical, fluorescence polarization, FP-Rh probe, HTS; recombinant PME-1; inhibition, % at 5.9 µM; actives 0.53% (n = 320,000); AID 2130, 2009;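 active = inhibition above the campaign mean of all compounds plus 3 SD, cut at about 26% in these data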;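 also: competitive labeling of PME-1 active site by serine hydrolase directed probe; inhibitors block probe labeling so polarization falls and inhibition rises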
LYPLA1 inh: LYPLA1 inhibitors, primary screen, counter-screen for PME1 inhibitor project, biochemical, fluorescence polarization, FP-Rh probe ABPP; Acyl-protein thioesterase 1 (Homo sapiens), O75608; recombinant LYPLA1; inhibition, % at 5.9 µM; actives 0.16% (n = 320,000);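 active = inhibition above the mean of all tested compounds plus 3 SD, set per campaign, cut at about 14% in these data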;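 also: inhibitors block serine hydrolase probe labeling of LYPLA1 so polarization falls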
Target sequence (O75608 whole entry, looked up): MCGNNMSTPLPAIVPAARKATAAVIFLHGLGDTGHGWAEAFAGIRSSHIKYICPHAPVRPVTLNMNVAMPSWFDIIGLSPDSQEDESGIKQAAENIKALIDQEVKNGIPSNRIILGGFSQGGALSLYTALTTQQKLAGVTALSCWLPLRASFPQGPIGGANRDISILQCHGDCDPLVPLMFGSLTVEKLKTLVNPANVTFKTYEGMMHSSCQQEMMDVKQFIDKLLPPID
Fam108b confirm: mouse Fam108b serine hydrolase inhibitors, confirmation, counter-screen for RBBP9 inhibitor project, biochemical, fluorescence polarization, triplicate; shares compounds with Fam108B inh; recombinant Fam108b, FP-Rh probe fluorescence polarization; inhibition, % at 9.51 µM; actives 44% (n = 930); AID 1978, 2009;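 active = inhibition above a limit from the primary screen, the mean over all compounds plus 3 SD, cut at about 19% in these data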;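 also: inhibitors free the probe so polarization falls as inhibition rises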
Fam108b inh: inhibition of mouse Fam108b by HTS hits, late-stage follow-up, biochemical, gel-based ABPP, soluble recombinant form. shares compounds with Fam108B inh. inhibition, % at 20 µM. actives 44% (n = 260). AID 588649, 2011. fluorophosphonate probe; in the data active = inhibition above about 40%
LYPLA1 conf: LYPLA1 inhibitors, retest, confirmation, counter-screen for PME1 inhibitor project, biochemical, fluorescence polarization, FP-Rh probe ABPP | shares compounds with LYPLA1 inh | actives 69% (n = 480) | recombinant LYPLA1 | inhibition, % at 5.9 µM;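 active = mean inhibition across replicates above the hit cutoff set in the primary screen, cut at about 15% in these data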;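 also: loss of FP-Rh probe labeling of LYPLA1 seen as lower polarization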
LYPLA2 confirm: LYPLA2 inhibitors, retest, confirmation, counter-screen for PME1 inhibitor project, biochemical, fluorescence polarization, FP-Rh probe ABPP | shares compounds with LYPLA2 inh | recombinant LYPLA2 | inhibition, % at 5.9 µM | actives 72% (n = 1,100);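 active = mean inhibition across replicates above the hit cutoff set in the primary screen, cut at about 26% in these data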;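 also: blocked labeling of the enzyme by serine hydrolase FP-Rh probe lowers polarization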
Of the large screens only hits and unclear results are named; the others gave an inactive call (follow-up assays come after a bar, where shown).

Cc1cc(C(=O)N/N=C/c2cc(Cl)cc([N+](=O)[O-])c2O)n[nH]1	none
CSc1ncc(CO)n1Cc1ccccc1	none
Cc1cc(C)c(NC(=O)C(C)c2cccc(C(=O)c3ccccc3)c2)c(C)c1 (stereo not drawn)	none
Cc1ccc(NC(=O)Cn2ccc([N+](=O)[O-])n2)cc1Cl	none
Cc1cc(C)cc(C(=O)N2CCC(CCC(=O)NC3CC3)CC2)c1	none (no result: RBBP9 inhibitor)
Cc1ccc(-n2nc3cc(C)c(N)cc3n2)cc1	none
CCOC(=O)c1c(C)[nH]c(C)c1S(=O)(=O)N1CCCCC1	none (no result: RBBP9 inhibitor)
O=C(Cc1ccccc1)N1CCC(c2nc(-c3ccc(F)cc3)no2)CC1	LYPLA1 inh 17 | LYPLA1 conf inactive
CCOc1ccc(/C=N/Nc2cc(N3CCOCC3)nc(C)n2)c(O)c1	PME-1 primary 30, LYPLA1 inh 30 (no result: RBBP9 inhibitor) | LYPLA1 conf 33
CCOC(=O)N1CC=C2C(C#N)=C(N)C(C#N)(C#N)[C@H](c3ccc(OCC)c(OCC)c3)[C@H]2C1	none
CCC(C(=O)N1CCOCC1)n1c2ccccc2c2nc(=O)cc(C)n21 (stereo not drawn)	none (no result: RBBP9 inhibitor)
CCCCCCCCCCCCCCCC[n+]1ccc(/C=N/O)cc1	RBBP9 inhibitor 40, Fam108B inh 41, PME-1 primary 56, LYPLA1 inh 15 | Fam108b confirm 44 | LYPLA1 conf 20
CSc1cccc(CN2CCC(Oc3cccc(C(=O)N4CCCC4)c3)CC2)c1	none (no result: RBBP9 inhibitor)
CCOc1ccc(NC(=S)Nc2ccc3nsnc3c2)cc1	Fam108B inh 80, LYPLA2 inh 90, PME-1 primary 52, LYPLA1 inh 66 | Fam108b confirm 25 | LYPLA1 conf inactive | LYPLA2 confirm 34
Cc1nc(S/C(=C/c2ccc(-c3cc(Cl)ccc3C)o2)C(=O)O)n[nH]1	Fam108B inh 25, PME-1 primary 34, LYPLA1 inh 26 | Fam108b confirm 18 | LYPLA1 conf 28
C/C(=C\c1ccccc1)C(=O)N1CCN(c2cccc(C(F)(F)F)c2)CC1	none
O=C(Nc1cccc(Cl)c1)Nc1ccc2c(c1)OCO2	Fam108B inh 19 | Fam108b confirm inactive
Cc1ccc(C(=O)N/N=C/c2ccc(-c3ccc(Br)cc3[N+](=O)[O-])o2)o1	Fam108B inh 19, PME-1 primary 53, LYPLA1 inh 18 (no result: RBBP9 inhibitor) | Fam108b confirm inactive | LYPLA1 conf inactive
Cn1ncc(Cl)c1C(=O)Nc1sc2c(c1C(N)=O)CCC2	LYPLA1 inh 29 | LYPLA1 conf inactive
O=c1/c(=C\c2cc([N+](=O)[O-])cc([N+](=O)[O-])c2O)sc2nc3ccccc3n12	Fam108B inh 52, LYPLA1 inh 16 | Fam108b confirm 39 | LYPLA1 conf inactive
COc1ccc(-n2c(C)c([N+](=O)[O-])c3ccc(O)c(CN4CCCCC4)c32)cc1	LYPLA1 inh 54 | LYPLA1 conf 65
CCCCC(=O)OCC(=O)c1[nH]c(C)c(C(C)=O)c1C	none
O=c1oc(-c2ccc(F)cc2)nc2ccsc12	none
CCOC(=O)C1CCCN(C(=O)C2c3ccccc3Oc3ccccc32)C1 (stereo not drawn)	Fam108B inh 41, LYPLA2 inh 59, PME-1 primary 66, LYPLA1 inh 56 | Fam108b confirm inactive | LYPLA1 conf inactive | LYPLA2 confirm inactive
CN1CCC(N(C)C(=O)COc2ccccc2Cl)CC1	none (no result: RBBP9 inhibitor, Fam108B inh)
COc1cc(O)ccc1/C=N/NC(=O)c1ccc([N+](=O)[O-])cc1	none
CC(C)c1ccc(S(=O)(=O)N2CCN(C(=O)C3CCN(C(=O)c4ccc(F)cc4)CC3)CC2)cc1	none (no result: RBBP9 inhibitor)
Cn1c(=O)c(N)c2c3c(c(Br)ccc31)C(=O)c1ccccc1-2	Fam108B inh 29, LYPLA2 inh 29, PME-1 primary 37, LYPLA1 inh 17 | Fam108b confirm 26 | LYPLA1 conf 21
O=c1ccc2ccc(Oc3ccc([N+](=O)[O-])cc3[N+](=O)[O-])cc2o1	LYPLA2 inh 58, PME-1 primary 42, LYPLA1 inh 40 | LYPLA1 conf 40
CCCCC1(CC(=O)OC)C(=O)N(c2ccccc2)N(c2ccccc2)C1=O	none
C/C(=N\NC(=O)c1nnn(-c2nonc2N)c1-c1cccs1)c1ccncc1	LYPLA1 inh 25 (no result: RBBP9 inhibitor) | LYPLA1 conf inactive
CC(=O)Nc1ccc(Br)c2ccccc12	none
Cc1cccc(C)c1NC(=O)CSc1nnc(-c2ccco2)c(-c2ccco2)n1	Fam108B inh 26 | Fam108b confirm inactive
COc1ccc(NC(=S)Nc2ccc3nsnc3c2)cc1	Fam108B inh 29, LYPLA2 inh 86, PME-1 primary 36, LYPLA1 inh 61 | Fam108b confirm 40 | Fam108b inh 55 | LYPLA1 conf inactive | LYPLA2 confirm inactive
CCN(CC)c1ccc2cc(C(N)=O)c(=N)oc2c1	none
CCOC(=O)c1cnc(SCC(=O)Nc2ccc(N3CCOCC3)c(Cl)c2)nc1N	LYPLA1 inh 16 | LYPLA1 conf 26
O=C(NCc1ccc2c(c1)OCO2)Nc1cccc(Cl)c1	none (no result: RBBP9 inhibitor)
CC1=NN(c2ccccc2)C(=O)/C1=C/c1c(O)n(-c2ccc(F)c(Cl)c2)[nH]c1=O	Fam108B inh 67, PME-1 primary 68, LYPLA1 inh 26 | Fam108b confirm 65 | Fam108b inh inactive | LYPLA1 conf inactive
